Drawing on ChEMBL document CHEMBL3272023, “Metabolic formation and synthesis of 1-(3-chlorophenyl)-2(4-hydroxyphenyl)-1-methyl-2(2 pyridine)ethanol. A potential hypocholesteremic agent” (J Med Chem, 1976), this text covers Rf, Drug excretion and Drug metabolism for one molecule.

Details in all cases: in vivo
Series [1] in a line: Retardation factor of the compound in Sprague-Dawley rat urine at 15.6 uCi, ip using hexane-chloroform-acetic acid at 6:3:1 ratio TLC system I. Type of series: physicochemical, organism-based. In short, it runs like this:
(§1)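 Urine from two rats (250 g) given 300 mg/kg (15.6 µCi) ip was examined by TLC, directly and before/after enzymatic hydrolysis (pH 5.8, 37°, 72 h). Standards were located by fluorescence quenching. Radioactivity was measured by scintillation counting of 0.5-cm silica gel strips scraped from the plates.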

Series [2] is described as follows: Drug excretion in Sprague-Dawley rat assessed as total radioactivity in feces at 1.71 uCi, ip. The series is classed as ADME. The method in brief: (§2)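 Three male rats (250 ± 10 g), each in its own metabolic cage with diet and water ad libitum, given 40 mg/kg ³H-labelled drug (1.71 µCi) ip as 1 ml aqueous 0.26% Tween 80 suspension. Urine and feces collected at 11 h, then daily for 13 days. Feces air-dried, powdered, oxidized and counted. Tissues assayed after sacrifice on day 14.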

A short description of series [3]: Drug metabolism in Sprague-Dawley rat urine assessed as hydroxylated 2-benzylpyridine at 15.6 uCi, ip by gas chromatography-mass spectrometry. The series is classed as ADME, organism-based. The method in brief:
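Two rats (250 g) dosed ip at 300 mg/kg (15.6 µCi). Urine hydrolysed at pH 5.8, 37°, 72 h with Helix pomatia glucuronidase/arylsulfatase or bovine liver β-glucuronidase. Preparative TLC in system II; the radioactive band at Rf 0.6 extracted into Et2O and silylated (bis(trimethylsilyl)acetamide/triethylamine). GLC on 3% SE-30, fractions counted, radioactive peak sent to MS.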

Series [4] is described as follows: Drug excretion in Sprague-Dawley rat assessed as radioactivity in urine at 1.71 uCi, ip measured on day 1. Type of series: ADME, organism-based. In short, it runs like this:
as §2

A short description of series [5]: Drug metabolism in Sprague-Dawley rat urine at 15.6 uCi, ip using benzene-methanol at 8:2 ratio TLC system II. Type of series: ADME, organism-based. In short, it runs like this: as §1
Series [6] can be described thus: Drug excretion in Sprague-Dawley rat assessed as radioactivity in feces at 1.71 uCi, ip measured on day 13. The series is classed as ADME, organism-based. In short, it runs like this: as §2
Series [7] can be described thus: Drug metabolism in Sprague-Dawley rat urine at 15.6 uCi, ip using hexane-chloroform-acetic acid at 6:3:1 ratio TLC system I. The series is classed as ADME, organism-based. The method in brief:
as §1

Series [8] can be described thus: Drug excretion in Sprague-Dawley rat assessed as radioactivity in feces at 1.71 uCi, ip measured on day 1.
The nature of series [9]: Drug excretion in Sprague-Dawley rat assessed as radioactivity in urine at 1.71 uCi, ip measured on day 7. The series is classed as ADME, organism-based. The method in brief: as §2
Series [10] in a line: Drug metabolism in Sprague-Dawley rat urine at 15.6 uCi, ip using Et2O TLC system. The series is classed as ADME, organism-based. The method in brief: as §1

Take `CC(O)(c1cccc(Cl)c1)C(c1ccccc1)c1ccccn1` (stereo not given): the Rf in [1] was 0.56. The Drug excretion was 25% in [2]; 5% in series [4]; under 1% in [6]; 7% in series [8]; under 1% in [9]. In addition, the Drug metabolism entry in series [3] is given as “metabolite_detected”; in series [5], “metabolite_detected”; in series [7], “metabolite_notdetected”; in series [10] it was “metabolite_detected”.
